According to ChEMBL document CHEMBL1121715, “New antiarrhythmic agents. 4. 1'-(Aminoalkyl)-1,2,3,4-tetrahydronaphthalene-1-spiro-3'-pyrrolidine-2',5'-dione derivatives” (J Med Chem, 1981):

How the values were obtained:
[1] = organism: Canis familiaris; assay: The dose at which toxicity was measured; 0.065; 0.0182; format: organism-based, Canis lupus familiaris; conditions: dog, in vivo
In short: (§1)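 Adult female dogs (6.7–14.5 kg) had two-stage ligation of the left anterior descending coronary artery the day before testing. After control ventricular rate, % ectopic beats and mean arterial pressure were recorded, the drug (HCl salt, isotonic solution) was infused iv without anesthesia at 0.1, 0.5 or 1.0 (mg/kg)/min, mostly 0.5. Infusion continued until the arrhythmia was abolished or cardiovascular/CNS toxicity appeared. Cumulative dose is given in mmol/kg; toxicity included convulsion and P-R prolongation ≥25%.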

[2] = organism: Canis familiaris; assay: The Maximum dose of the compound; format: functional, Canis lupus familiaris; in short: as §1
[3] = test system: Canis familiaris; assay: Blood level was measured in anesthetized dog at 0.058 dose; format: functional, Canis lupus familiaris
[4] = test system: Canis familiaris; assay: % ectopic beats was measured in anesthetized dog at 0.023 dose; format: functional, Canis lupus familiaris, Heart; conditions: in the assay text read “unanesthetized” for “anesthetized”
In short: (§2)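 Adult female dogs (6.7–14.5 kg) had the left anterior descending coronary artery ligated in two stages the day before testing. Dogs were unanesthetized. Ectopic beats (% of ventricular rate) and mean arterial pressure were read at maximal antiarrhythmic effect against the cumulative dose.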

[5] = test system: Mus musculus; assay: Protection against chloroform induced arrhythmias in mice after subcutaneous administration at 100 mg/kg dose.; format: functional
In short: (§3)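 Groups of 10 unanesthetized mice got sc injection of drug in 0.9% saline. After 20 min observation they were placed one by one in chloroform-vapor-saturated air. When breathing stopped, the thorax was opened and the heart inspected by eye; coordinated ventricular contractions counted as protected.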

[6] = test system: Canis familiaris; assay: Blood level was measured in anesthetized dog at 0.053 dose; format: functional, Canis lupus familiaris
[7] = test system: Canis familiaris; assay: % ectopic beats was measured in anesthetized dog at 0.053 dose; format: functional, Canis lupus familiaris, Heart; conditions: in the assay text read “unanesthetized” for “anesthetized”; in short: as §2
[8] = test system: Canis familiaris; assay: % ectopic beats was measured in anesthetized dog at 0.038 dose; format: functional, Canis lupus familiaris, Heart; conditions: in the assay text read “unanesthetized” for “anesthetized”; in short: as §2
[9] = organism: Mus musculus; assay: Percentage toxicity measured as loss of righting reflex.; format: organism-based; conditions: in vivo
In short: (§4)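 Mice (groups of 10) were dosed sc with drug in 0.9% saline and watched for 20 min for overt toxicity (ataxia, convulsions, loss of righting reflex, death) before chloroform exposure.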

[10] = organism: Canis familiaris; assay: The Maximum dose of the Compound; format: functional, Canis lupus familiaris; in short: as §1
[11] = test system: Canis familiaris; assay: MABP value was measured in anesthetized dog at 0.038dose; format: functional, Canis lupus familiaris; conditions: in the assay text read “unanesthetized dog” for “anesthetized dog”; in short: as §1
[12] = test system: Canis familiaris; assay: % ectopic beats was measured in anesthetized dog at 0.015 dose; format: functional, Canis lupus familiaris, Heart; conditions: in the assay text read “unanesthetized” for “anesthetized”; in short: as §2
[13] = test system: Canis familiaris; assay: Ventricular rate was measured in anesthetized dog at 0.023 dose; format: functional, Canis lupus familiaris, Heart; conditions: in the assay text read “unanesthetized” for “anesthetized”; in short: as §1
[14] = test system: Canis familiaris; assay: % ectopic beats was measured in unanesthetized dog at 0.058 dose
[15] = test system: Canis familiaris; assay: MABP value was measured in anesthetized dog at 0.023 dose; format: functional, Canis lupus familiaris; conditions: in the assay text read “unanesthetized dog” for “anesthetized dog”; in short: as §2
[16] = test system: Canis familiaris; assay: Blood level was measured in anesthetized dog at 0.038 dose; format: functional, Canis lupus familiaris
[17] = test system: Mus musculus; assay: Protection against chloroform induced arrhythmias was measured in mice after sc administration at given dose; format: functional; in short: as §3
[18] = test system: Canis familiaris; assay: Ventricular rate was measured in anesthetized dog at 0.038 dose; format: functional, Canis lupus familiaris, Heart; conditions: in the assay text read “unanesthetized dog” for “anesthetized dog”; in short: as §1
[19] = test system: Canis familiaris; assay: % ectopic beats was measured in anesthetized dog at 0.018 dose; format: functional, Canis lupus familiaris, Heart; conditions: in the assay text read “unanesthetized” for “anesthetized”; in short: as §2
[20] = test system: Canis familiaris; assay: MABP value was measured in anesthetized dog at 0.015 dose; format: functional, Canis lupus familiaris; conditions: in the assay text read “unanesthetized dog” for “anesthetized dog”; in short: as §2
[21] = Total body clearance was measured at given dose; format: ADME
In short: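 Blood levels came from the iv-infused dogs, measured by GC-FID after methylene chloride extraction and heptafluorobutyryl derivatization with an internal standard. Total body clearance was total dose divided by the blood-level AUC (zero to infinity); volume of distribution was clearance divided by the elimination rate constant.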

[22] = test system: Canis familiaris; assay: MABP value was measured in anesthetized dog at 0.053 dose; format: functional, Canis lupus familiaris; conditions: in the assay text read “unanesthetized dog” for “anesthetized dog”; in short: as §1
[23] = test system: Canis familiaris; assay: Blood level was measured in anesthetized dog at 0.015 dose; format: functional, Canis lupus familiaris
[24] = organism: Mus musculus; assay: Percentage toxicity measured as ataxia.; format: organism-based; conditions: in vivo; in short: as §4
[25] = Volume of distribution was measured at given dose of 227 uM/kg; format: ADME, organism-based; conditions: in vivo
In short: (§5)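 In dogs given iv infusions, blood samples were alkaline-extracted (pH 10.3) into methylene chloride and derivatized with heptafluorobutyrylimidazole. Concentrations were measured by GC-FID against an internal standard using standard curves. Clearance was total dose ÷ blood-level AUC (zero to infinity), and volume of distribution was clearance ÷ elimination rate constant.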

[26] = Volume of distribution was measured at given dose of 83 umol/kg; format: ADME, organism-based; conditions: in vivo; in short: as §5
[27] = test system: Canis familiaris; assay: Ventricular rate was measured in anesthetized dog at 0.058 dose; format: functional, Canis lupus familiaris, Heart; conditions: in the assay text read “unanesthetized” for “anesthetized”
In short: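 Adult female dogs (6.7–14.5 kg) had ventricular arrhythmias from two-stage ligation of the left anterior descending coronary artery the day before. Ventricular rate (bpm) was read at maximal antiarrhythmic effect against cumulative dose.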

[28] = test system: Canis familiaris; assay: MABP value was measured in anesthetized dog at 0.018 dose; format: functional, Canis lupus familiaris; conditions: in the assay text read “unanesthetized dog” for “anesthetized dog”; in short: as §2
[29] = test system: Canis familiaris; assay: Ventricular rate was measured in anesthetized dog at 0.018 dose; format: functional, Canis lupus familiaris, Heart; conditions: in the assay text read “unanesthetized dog” for “anesthetized dog”; in short: as §1
[30] = test system: Canis familiaris; assay: Ventricular rate was measured in anesthetized dog at 0.053 dose; format: functional, Canis lupus familiaris, Heart; conditions: in the assay text read “unanesthetized dog” for “anesthetized dog”; in short: as §1
[31] = organism: Canis familiaris; assay: Toxicity of blood level was measured; format: organism-based, Canis lupus familiaris; conditions: dog, in vivo
In short: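 In coronary-ligated conscious dogs under iv infusion, blood was sampled at toxicity. Drug was extracted with methylene chloride at pH 10.3 (ammonium citrate/ammonia) with another analogue as internal standard, then derivatized with heptafluorobutyrylimidazole. Assay was GC-FID on 3% JXR, quantified from drug/internal standard peak-height ratio against standard curves; results in μmol/mL.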

[32] = test system: Canis familiaris; assay: Ventricular rate was measured in anesthetized dog at 0.015 dose; format: functional, Canis lupus familiaris, Heart; conditions: in the assay text read “unanesthetized dog” for “anesthetized dog”; in short: as §1
[33] = Percentage toxicity measured as death of mice.; format: organism-based; set-up: concentration or dose not given beside the values; conditions: mouse, in vivo; read-out: Death
[34] = test system: Canis familiaris; assay: Blood level was measured in anesthetized dog at 0.018 dose; format: functional, Canis lupus familiaris
[35] = test system: Canis familiaris; assay: Blood level was measured in anesthetized dog at 0.023 dose; format: functional, Canis lupus familiaris
[36] = organism: Canis familiaris; assay: Nature of toxicity was expressed; A-V convulsion; format: organism-based, Canis lupus familiaris; conditions: dog, in vivo; in short: as §1
[37] = organism: Mus musculus; assay: Percentage toxicity measured as convulsions.; format: organism-based; conditions: in vivo; in short: as §4
[38] = test system: Canis familiaris; assay: Maximal concentration in dogs after intravenous administration; conditions: dog, in vivo
[39] = as above; conditions: dog, in vivo
[40] = test system: Canis familiaris; assay: MABP value was measured in anesthetized dog at 0.058 dose; format: functional, Canis lupus familiaris; conditions: in the assay text read “unanesthetized dog” for “anesthetized dog”; in short: as §1

Structure (SMILES): CN(C)CCCCN1C(=O)CC2(CCCc3ccc(O)cc32)C1=O (stereo unspecified)
- Dose [1]: A-V convulsion
- Dose [2]: 227 µM/kg
- Blood level [3]: 0.017 uM ml-1
- Etopic beats [4]: 93%
- Protection [5]: 100%
- Blood level [6]: 0.028 uM ml-1
- Etopic beats [7]: 3%
- Etopic beats [8]: 0%
- Loss of righting reflex [9]: 0%
- Dose [10]: 83 µM/kg
- MABP [11]: 105 mmHg
- Etopic beats [12]: 0%
- Ventricular rate [13]: 138 beats min-1
- Ectopic beats [14]: 4%
- MABP [15]: 110 mmHg
- Blood level [16]: 0.023 uM ml-1
- ED50 [17]: 160 µmol/kg
- Ventricular rate [18]: 171 beats min-1
- Etopic beats [19]: 1%
- MABP [20]: 85 mmHg
- ClB [21]: 17.5 mL/min/kg
- clearance ([21]; ClB): 31.6 mL/min/kg
- MABP [22]: 135 mmHg
- Blood level [23]: 0.024 uM ml-1
- Ataxia [24]: 0%
- Vd [25]: 3.35 L/kg
- Vd [26]: 3.02 L/kg
- Ventricular rate [27]: 171 beats min-1
- MABP [28]: 120 mmHg
- Ventricular rate [29]: 150 beats min-1
- Ventricular rate [30]: 183 beats min-1
- Blood level [31]: 12 µM
- Ventricular rate [32]: 165 beats min-1
- mortality [33]: 0%
- Blood level [34]: 0.022 uM ml-1
- Blood level [35]: 0.02 uM ml-1
- Nature [36]: A-V convulsion
- Convulsion [37]: 0%
- Cmax [38]: 30 µM
- Cmax [39]: 37 µM
- MABP [40]: 95 mmHg
